Measurements as given in ChEMBL document CHEMBL1158500, “Synthesis and biological evaluation of new potential inhibitors of N-acylethanolamine hydrolyzing acid amidase” (Bioorg Med Chem Lett, 2010).
Active and inactive are the calls of the source. No cut-off for these calls is given here.

Tests used:
[1] = target: T1, N-acylethanolamine-hydrolyzing acid amidase (Homo sapiens) (UniProt Q02083); assay: Inhibition of human recombinant NAAA expressed in human HEK293 cells assessed as conversion of [1,2-14C]palmitoylethanolamine to [1,2-14C]ethanolamine at 50 uM by liquid scintillation counting; assay type: cell-based
T1 sequence (whole entry): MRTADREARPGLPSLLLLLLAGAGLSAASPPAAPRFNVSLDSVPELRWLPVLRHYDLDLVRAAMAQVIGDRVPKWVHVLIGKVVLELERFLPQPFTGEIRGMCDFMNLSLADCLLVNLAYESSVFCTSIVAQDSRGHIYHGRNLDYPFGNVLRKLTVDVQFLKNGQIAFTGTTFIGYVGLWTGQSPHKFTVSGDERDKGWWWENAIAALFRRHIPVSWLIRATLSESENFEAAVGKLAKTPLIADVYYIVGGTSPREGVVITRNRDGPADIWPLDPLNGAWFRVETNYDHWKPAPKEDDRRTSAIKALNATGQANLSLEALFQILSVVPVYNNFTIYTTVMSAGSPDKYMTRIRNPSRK

[2] = target: T2, N-acylethanolamine-hydrolyzing acid amidase (Homo sapiens, UniProt Q02083); assay: Inhibition of NAAA
T2 sequence (Q02083 whole entry): T1 sequence (whole entry)

[3] = target: Cannabinoid receptor 1 (Homo sapiens) (UniProt P21554); assay: Displacement of [3H]CP-55940 from human recombinant CB1 receptor expressed in HEK293 cells up to 50 uM after 90 mins; assay type: cell-based
[4] = target: T2, N-acylethanolamine-hydrolyzing acid amidase; assay: Inhibition of human recombinant NAAA expressed in human HEK293 cells assessed as conversion of [1,2-14C]palmitoylethanolamine to [1,2-14C]ethanolamine by liquid scintillation counting
[5] = target: T3, Fatty-acid amide hydrolase 1 (Homo sapiens) (UniProt O00519); assay: Inhibition of FAAH up to 50 uM
T3 sequence (whole entry): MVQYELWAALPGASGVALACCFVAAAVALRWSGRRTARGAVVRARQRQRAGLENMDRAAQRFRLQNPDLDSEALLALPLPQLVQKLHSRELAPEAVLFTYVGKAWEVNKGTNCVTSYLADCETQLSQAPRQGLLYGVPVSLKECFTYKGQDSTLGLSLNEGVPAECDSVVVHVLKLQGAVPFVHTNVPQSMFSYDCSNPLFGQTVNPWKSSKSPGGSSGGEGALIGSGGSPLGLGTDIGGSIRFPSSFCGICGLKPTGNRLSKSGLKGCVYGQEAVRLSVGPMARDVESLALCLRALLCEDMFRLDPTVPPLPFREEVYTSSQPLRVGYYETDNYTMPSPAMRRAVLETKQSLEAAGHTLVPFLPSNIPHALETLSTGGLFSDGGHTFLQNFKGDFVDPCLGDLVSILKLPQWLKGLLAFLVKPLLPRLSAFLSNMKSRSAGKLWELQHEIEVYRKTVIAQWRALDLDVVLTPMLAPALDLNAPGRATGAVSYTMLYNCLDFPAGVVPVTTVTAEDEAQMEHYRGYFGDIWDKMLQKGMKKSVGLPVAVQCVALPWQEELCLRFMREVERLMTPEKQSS

[6] = target: Peroxisome proliferator-activated receptor (Homo sapiens) (UniProt P37231+Q07869+Q03181); assay: Inhibition of PPAR in intact human HEK293 cells assessed as N-oleoylethanolamine level by LC-APCI-MS analysis; assay type: cell-based
How it was run: (§1)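 Intact HEK-NAAA cells (HEK-293 stably overexpressing human NAAA) were treated. Cellular PEA, AEA, OEA and 2-arachidonoylglycerol were quantified by isotope-dilution liquid chromatography–mass spectrometry and expressed as pmol/mg lipid.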

[7] = target: Cannabinoid receptor 1 (Homo sapiens) (UniProt P21554); assay: Inhibition of CB1 receptor in intact human HEK293 cells assessed as 2-arachidonoylglycerol level by LC-APCI-MS analysis; assay type: cell-based; how it was run: as §1
[8] = target: T1, N-acylethanolamine-hydrolyzing acid amidase (Homo sapiens); assay: Competitive inhibition of human recombinant NAAA expressed in human HEK293 cells assessed as conversion of [1,2-14C]palmitoylethanolamine to [1,2-14C]ethanolamine by Lineweaver-Burke plot analysis; assay type: cell-based
[9] = target: T3, Fatty-acid amide hydrolase 1 (Homo sapiens); assay: Inhibition of FAAH in human intact HEK293 assessed as anandamide level by LC-APCI-MS analysis; assay type: cell-based; how it was run: as §1
[10] = target: Transient receptor potential cation channel subfamily V member 1 (Homo sapiens) (UniProt Q8NER1); assay: Inhibition of human TRPV1 expressed in HEK293 cells up to 50 uM; assay type: cell-based
[11] = target: Cannabinoid receptor 2 (Homo sapiens) (UniProt P34972); assay: Displacement of [3H]CP-55940 from human recombinant CB2 receptor expressed in HEK293 cells up to 50 uM after 90 mins; assay type: cell-based
[12] = target: T1, N-acylethanolamine-hydrolyzing acid amidase (Homo sapiens); assay: Inhibition of NAAH in human intact HEK293 assessed as N-palmitoylethanolamine level by LC-APCI-MS analysis; assay type: cell-based; how it was run: as §1

| Structure (SMILES) | inhibition [1] | also measured |
| --- | --- | --- |
| CCCCCCCCCCCCCCCNC(=O)CCO | – | IC50 [2]: 32 µM |
| CCCCCCCCCCCCCCCC(=O)OC1CCCCC1 | 18% | – |
| CCCCCCCCCCCCCCCC(=O)OC1CCCC1 [CYCLOPENTYL PALMITATE] | 85% | Activity [3]: inactive; IC50 [4]: 10 µM; Activity [5]: inactive; Activity [6]: inactive; Activity [7]: inactive; Activity [8]: Active; Activity [9]: inactive; Activity [10]: inactive; Activity [11]: inactive; Activity [12]: Active |
| CCCCCCCCCCCCCCC(=O)OC1CCCC1 | 25% | – |
| CCCCCCCCCCCCCCCNC(=O)c1ccccc1 | – | IC50 [2]: 8.3 µM |
| CCCCCCCCCCCCCCCCNC(=O)c1ccc([N+](=O)[O-])cc1 | 4% | – |
| CCCCCCCCCCCCCCCC(=O)NCCc1ccc(OC)cc1 | inactive | – |
| CCCCCCCCCCCCCCCCOC(=O)CC [HEXADECYLPROPIONATE] | – | IC50 [2]: 54 µM |
| CCCCCCCCCCCCCCCCOC(=O)Nc1ccc(OC)cc1 | inactive | – |
| CCCCCCCCCCCCCCC(=O)OC1CCCCC1 | 28% | – |
| CCCCCCCCCCCCCCCCC(=O)OC1CCC1 | inactive | – |
| CCCCCCCCCCCCCCCNC(=O)C1CCCCC1 [CYCLOHEXANECARBOXYLIC ACID PENTADECYLAMIDE] | – | IC50 [4]: 17 µM |
| CCCCCCCCCCCCCCCC(=O)Nc1ccc(OC)cc1 | inactive | – |
| CCCCCCCCCCCCCCCC(=O)NN1CCN(c2cc(C)ccc2C)CC1 | inactive | – |

Now from value to compound, other results behind:

| inhibition [1] | Structure (SMILES) | also measured |
| --- | --- | --- |
| inactive | CCCCCCCCCCCCCCCCNC(=O)c1ccc(OC)cc1 | – |
| 29% | CCCCCCCCCCCCCCC(=O)OC1CCC1 | – |
| 17% | CCCCCCCCCCCCCCCCOC(=O)C1CCCC1 | – |
| inactive | CCCCCCCCCCCCCCCC(=O)Oc1ccc(OC)cc1 | – |
| inactive | CCCCCCCCCCCCCCCCC(=O)OC1CCCCC1 | – |
| inactive | CCCCCCCCCCCCCCCC(=O)NN1CCN(c2ccc(Cl)cc2)CC1 | – |
| 15% | CCCCCCCCCCCCCCCC(=O)Nc1ccc([N+](=O)[O-])cc1 | – |
| inactive | CCCCCCCCCCCCCCCC(=O)NCCc1cc(OC)cc(OC)c1 | – |
| inactive | CCCCCCCCCCCCCCCC(=O)NN1CCN(c2ccc(C)c(C)c2)CC1 | – |
| inactive | CCCCCCCCCCCCCCCCOC(=O)c1ccc(OC)cc1 | – |
| inactive | CCCCCCCCCCCCCCCC(=O)NN1CCN(c2ccc(F)cc2)CC1 | – |
| inactive | CCCCCCCCCCCCCCCC(=O)NC1CCN(Cc2ccccc2)CC1 | – |
| 41% | CCCCCCCCCCCCCCCC(=O)OC1CCC1 | – |
| inactive | CCCCCCCCCCCCCCCCOC(=O)NC1CCCCC1 | – |
| inactive | CCCCCCCCCCCCCCCCC(=O)OC1CCCC1 | – |
| 8% | CCCCCCCCCCCCCCCCNC(=O)C1CCCC1 | – |
| 26% | CCCCCCCCCCCCCCCCOC(=O)c1ccc([N+](=O)[O-])cc1 | – |
